Measurements: ChEMBL document CHEMBL4354800, “Amphiphilic nebramine-based hybrids Rescue legacy antibiotics from intrinsic resistance in multidrug-resistant Gram-negative bacilli” (Eur J Med Chem, 2019)

Assays:
Pseudomonas aeruginosa [1] = experiment: Antimicrobial activity against MDR/XDR Pseudomonas aeruginosa isolate 101885 harboring GyrA Thr83Ile mutant incubated for 18 hrs by broth microdilution method; type: functional; conditions: isolate 101885, 18 h
Summary of the method: (§1)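 Broth microdilution per CLSI: overnight cultures set to 0.5 McFarland in saline, diluted 1:50 in Mueller-Hinton broth to a final 5 × 10^5 CFU/mL, added to 2-fold serial dilutions, incubated 18 h at 37 °C; MIC is the lowest concentration without visible turbidity, confirmed at 590 nm.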

Pseudomonas aeruginosa [2] = experiment: Synergistic antibacterial activity against MDR/XDR Pseudomonas aeruginosa isolate 101885 harboring T83I mutant assessed as fractional inhibitory concentration index in presence of minocycline incubated for 18 hrs by broth microdilution method; type: functional
Summary of the method: (§2)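 Checkerboard synergy assay. Antibiotic and adjuvant in twofold dilutions in Mueller-Hinton broth. Inoculum 5 × 10^5 CFU/mL from a 0.5 McFarland suspension, 18 h at 37 °C, MIC read by turbidity and confirmed at 590 nm. FIC = MIC in combination / MIC alone for each agent, FICI = sum. Interpreted as ≤0.5 synergy, 0.5–4 no interaction, >4 antagonism.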

Pseudomonas aeruginosa [3] = experiment: Antimicrobial activity against MDR/XDR Pseudomonas aeruginosa isolate PA260-97103 harboring GyrA Thr83Ile mutant incubated for 18 hrs by broth microdilution method; type: functional; conditions: isolate PA260-97103, 18 h; summary of the method: as §1
Pseudomonas aeruginosa [4] = experiment: Synergistic antibacterial activity against MDR/XDR Pseudomonas aeruginosa isolate PA260-97103 harboring GyrA T83I mutant assessed as fractional inhibitory concentration index in presence of moxifloxacin incubated for 18 hrs by broth microdilution method; type: functional; summary of the method: as §2
Pseudomonas aeruginosa [5] = experiment: Synergistic antibacterial activity against MDR/XDR Pseudomonas aeruginosa isolate PA259-96918 harboring T83I mutant assessed as fractional inhibitory concentration index in presence of rifampicin incubated for 18 hrs by broth microdilution method; type: functional; summary of the method: as §2
Pseudomonas aeruginosa [6] = experiment: Synergistic antibacterial activity against MDR/XDR Pseudomonas aeruginosa isolate PA260-97103 harboring GyrA T83I mutant assessed as fractional inhibitory concentration index in presence of rifampicin incubated for 18 hrs by broth microdilution method; type: functional; summary of the method: as §2
Pseudomonas aeruginosa [7] = experiment: Synergistic antibacterial activity against MDR/XDR Pseudomonas aeruginosa isolate 101243 devoid of GyrA T83I mutant assessed as fractional inhibitory concentration index in presence of rifampicin incubated for 18 hrs by broth microdilution method; type: functional; summary of the method: as §2
Pseudomonas aeruginosa [8] = experiment: Synergistic antibacterial activity against MDR/XDR Pseudomonas aeruginosa isolate PA262-101856 harboring GyrA T83I mutant assessed as fractional inhibitory concentration index in presence of rifampicin incubated for 18 hrs by broth microdilution method; type: functional; summary of the method: as §2
Pseudomonas aeruginosa [9] = experiment: Synergistic antibacterial activity against MDR/XDR Pseudomonas aeruginosa isolate 101885 harboring GyrA T83I mutant assessed as fractional inhibitory concentration index in presence of ciprofloxacin incubated for 18 hrs by broth microdilution method; type: functional; summary of the method: as §2
Pseudomonas aeruginosa [10] = experiment: Synergistic antibacterial activity against wild type Pseudomonas aeruginosa PAO1 assessed as fractional inhibitory concentration index in presence of minocycline incubated for 18 hrs by broth microdilution method; type: functional
Summary of the method: (§3)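 Checkerboard titration of the adjuvant against the antibiotic, run under the CLSI microdilution conditions (MHB, 5 × 10^5 CFU/mL, 18 h, 37 °C). Each agent's FIC is its MIC in combination divided by its MIC alone; FICI is the sum of the two FICs. FICI ≤0.5 was read as synergy, >0.5–4.0 as no interaction, and >4.0 as antagonism.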

Pseudomonas aeruginosa [11] = experiment: Synergistic antibacterial activity against MDR/XDR Pseudomonas aeruginosa isolate 101243 devoid of GyrA T83I mutant assessed as fractional inhibitory concentration index in presence of moxifloxacin incubated for 18 hrs by broth microdilution method; type: functional; summary of the method: as §2
Pseudomonas aeruginosa [12] = experiment: Antimicrobial activity against MDR/XDR Pseudomonas aeruginosa isolate PA259-96918 harboring GyrA Thr83Ile mutant incubated for 18 hrs by broth microdilution method; type: functional; conditions: isolate PA259-96918, 18 h; summary of the method: as §1
Pseudomonas aeruginosa [13] = experiment: Synergistic antibacterial activity against MDR/XDR Pseudomonas aeruginosa isolate 91433 devoid of GyrA T83I mutant assessed as fractional inhibitory concentration index in presence of ciprofloxacin incubated for 18 hrs by broth microdilution method; type: functional; summary of the method: as §2
Pseudomonas aeruginosa [14] = experiment: Synergistic antibacterial activity against MDR/XDR Pseudomonas aeruginosa isolate PA260-97103 harboring GyrA T83I mutant assessed as fractional inhibitory concentration index in presence of ciprofloxacin incubated for 18 hrs by broth microdilution method; type: functional; summary of the method: as §2
[15] = Retention time of the compound by HPLC analysis; type: physicochemical
Pseudomonas aeruginosa [16] = experiment: Synergistic antibacterial activity against wild type Pseudomonas aeruginosa PAO1 assessed as fractional inhibitory concentration index in presence of rifampicin incubated for 18 hrs by broth microdilution method; type: functional; summary of the method: as §2
Pseudomonas aeruginosa [17] = experiment: Synergistic antibacterial activity against MDR/XDR Pseudomonas aeruginosa isolate PA259-96918 harboring GyrA T83I mutant assessed as fractional inhibitory concentration index in presence of ciprofloxacin incubated for 18 hrs by broth microdilution method; type: functional; summary of the method: as §2
Pseudomonas aeruginosa [18] = experiment: Antimicrobial activity against wild type Pseudomonas aeruginosa PAO1 incubated for 18 hrs by broth microdilution method; type: functional; conditions: PAO1, 18 h; summary of the method: as §1
Pseudomonas aeruginosa [19] = experiment: Synergistic antibacterial activity against MDR/XDR Pseudomonas aeruginosa isolate PA259-96918 harboring GyrAT83I mutant assessed as fractional inhibitory concentration index in presence of minocycline incubated for 18 hrs by broth microdilution method; type: functional; summary of the method: as §2
Pseudomonas aeruginosa [20] = experiment: Synergistic antibacterial activity against MDR/XDR Pseudomonas aeruginosa isolate 91433 devoid of GyrA T83I mutant assessed as fractional inhibitory concentration index in presence of moxifloxacin incubated for 18 hrs by broth microdilution method; type: functional; summary of the method: as §2
Klebsiella pneumoniae [21] = experiment: Synergistic antibacterial activity against Klebsiella pneumoniae 116381 assessed as fractional inhibitory concentration index in presence of minocycline incubated for 18 hrs by broth dilution method; type: functional; summary of the method: as §3
HEK293 = experiment: Cytotoxicity against HEK293 cells at 50 uM incubated for 48 hrs by PrestoBlue dye based fluorescence assay; type: cell-based; conditions: human, hek293, 48 h
Enterobacter cloacae [22] = experiment: Synergistic antibacterial activity against Enterobacter cloacae 117029 assessed as fractional inhibitory concentration index in presence of minocycline incubated for 18 hrs by broth dilution method; type: functional; summary of the method: as §3
Klebsiella pneumoniae [23] = experiment: Synergistic antibacterial activity against Klebsiella pneumoniae 116381 assessed as fractional inhibitory concentration index in presence of rifampicin incubated for 18 hrs by broth dilution method; type: functional; summary of the method: as §3
Enterobacter cloacae [24] = experiment: Synergistic antibacterial activity against Enterobacter cloacae 117029 assessed as fractional inhibitory concentration index in presence of rifampicin incubated for 18 hrs by broth dilution method; type: functional; summary of the method: as §3
Pseudomonas aeruginosa [25] = experiment: Antimicrobial activity against MDR/XDR Pseudomonas aeruginosa isolate PA264-104354 harboring GyrA Thr83Ile mutant incubated for 18 hrs by broth microdilution method; type: functional; conditions: isolate PA264-104354, 18 h; summary of the method: as §1
Klebsiella pneumoniae [26] = experiment: Antimicrobial activity against Klebsiella pneumoniae 116381 incubated for 18 hrs by broth dilution method; type: functional; conditions: Klebsiella pneumoniae, 116381, 18 h
Summary of the method: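 CLSI broth microdilution. Overnight cultures were adjusted to 0.5 McFarland in saline, diluted 1:50 in Mueller-Hinton broth, and inoculated at a final 5 × 10^5 CFU/mL. Compounds were tested as 2-fold serial dilutions and incubated 18 h at 37 °C. MIC was the lowest concentration with no visible turbidity, confirmed by absorbance at 590 nm.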

HepG2 = experiment: Cytotoxicity against human HepG2 cells at 50 uM incubated for 48 hrs by PrestoBlue dye based fluorescence assay; type: cell-based; conditions: hepg2, 48 h

SMILES	MIC (Pseudomonas aeruginosa [1]) [µg/mL]	fractional inhibitory concentration index (FICI) (Pseudomonas aeruginosa [2])	MIC (Pseudomonas aeruginosa [3]) [µg/mL]	fractional inhibitory concentration index (FICI) (Pseudomonas aeruginosa [4])	fractional inhibitory concentration index (FICI) (Pseudomonas aeruginosa [5])	fractional inhibitory concentration index (FICI) (Pseudomonas aeruginosa [6])	fractional inhibitory concentration index (FICI) (Pseudomonas aeruginosa [7])	fractional inhibitory concentration index (FICI) (Pseudomonas aeruginosa [8])	fractional inhibitory concentration index (FICI) (Pseudomonas aeruginosa [9])	fractional inhibitory concentration index (FICI) (Pseudomonas aeruginosa [10])	fractional inhibitory concentration index (FICI) (Pseudomonas aeruginosa [11])	MIC (Pseudomonas aeruginosa [12]) [µg/mL]	fractional inhibitory concentration index (FICI) (Pseudomonas aeruginosa [13])	fractional inhibitory concentration index (FICI) (Pseudomonas aeruginosa [14])	Retention_time [15] [min]	fractional inhibitory concentration index (FICI) (Pseudomonas aeruginosa [16])	fractional inhibitory concentration index (FICI) (Pseudomonas aeruginosa [17])	MIC (Pseudomonas aeruginosa [18]) [µg/mL]	fractional inhibitory concentration index (FICI) (Pseudomonas aeruginosa [19])	fractional inhibitory concentration index (FICI) (Pseudomonas aeruginosa [20])	other results
Cl.Cl.Cl.Cl.Cl.Cl.NC[C@H]1O[C@H](O[C@H]2[C@H](OCCCCCCCCCCN3CCN(Cc4cccc5ccccc45)CC3)[C@@H](O)[C@H](N)C[C@@H]2N)[C@H](N)C[C@@H]1O	512	0.04	32	0.08	0.004 - 0.006	0.05	0.05	0.02	0.13	0.09	0.13	> 512	0.38	0.38	12.917	0.02	0.063 - 0.078	256	0.016 - 0.031	0.25	–
Cl.Cl.Cl.Cl.Cl.NC[C@H]1O[C@H](O[C@H]2[C@H](OCCCCCCCCCCCCN3CCN(c4cc5c(cc4F)c(=O)c(C(=O)O)cn5C4CC4)CC3)[C@@H](O)[C@H](N)C[C@@H]2N)[C@H](N)C[C@@H]1O	–	–	–	–	0.008 - 0.016	–	–	–	–	0.047	–	> 128	–	–	14.945	0.047	–	64	0.031 - 0.063	–	fractional inhibitory concentration index (FICI) (Klebsiella pneumoniae [21]): 0.063 - 0.07; Activity (HEK293): Non-Toxic; fractional inhibitory concentration index (FICI) (Enterobacter cloacae [22]): 0.125; fractional inhibitory concentration index (FICI) (Klebsiella pneumoniae [23]): <=0.039; fractional inhibitory concentration index (FICI) (Enterobacter cloacae [24]): 0.023; MIC (Pseudomonas aeruginosa [25]): 128 µg/mL; MIC (Klebsiella pneumoniae [26]): > 128 µg/mL; Activity (HepG2): Non-Toxic
COc1c(N2C[C@@H]3CCCN(CCCCCCCCCCCCO[C@@H]4[C@@H](O)[C@H](N)C[C@H](N)[C@H]4O[C@H]4O[C@H](CN)[C@@H](O)C[C@H]4N)[C@@H]3C2)c(F)cc2c(=O)c(C(=O)O)cn(C3CC3)c12.Cl.Cl.Cl.Cl.Cl	128	0.07	32	0.13	0.004 - 0.01	0.06	0.13	0.008 - 0.02	>1	0.38	0.16	> 256	0.25	0.25	14.585	0.07	0.25 - 0.27	32	0.03 - 0.04	0.31	fractional inhibitory concentration index (FICI) (Klebsiella pneumoniae [21]): 0.063 - 78; Activity (HEK293): Non-Toxic; fractional inhibitory concentration index (FICI) (Enterobacter cloacae [22]): 0.19; fractional inhibitory concentration index (FICI) (Klebsiella pneumoniae [23]): 0.002 - 0.006; fractional inhibitory concentration index (FICI) (Enterobacter cloacae [24]): 0.06; MIC (Pseudomonas aeruginosa [25]): 256 µg/mL; MIC (Klebsiella pneumoniae [26]): > 256 µg/mL; Activity (HepG2): Non-Toxic
